Measured values: ChEMBL document CHEMBL1154135, “Macaflavanones A-G, prenylated flavanones from the leaves of Macaranga tanarius” (J Nat Prod, 2008)
Active and inactive are the calls of the source. The calls are words filed in the database; no cut-off is given here.

Legend:
[1] = system: A549; experiment: Cytotoxicity against human A549 cells after 72 hrs by MTT assay; assay type: functional, cell-based; details: for IC50: A549, 72 h
How it was run: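 A549 cells exposed 72 h to samples added in 10% DMSO after a 24 h pre-culture at 37 °C, 5% CO2. MTT (0.5 mg/mL) in DMEM for 1.5 h, formazan dissolved in DMSO, absorbance at 540 nm minus 620 nm. % inhibition relative to untreated control gives IC50; etoposide positive control; means with SD from triplicate experiments.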

[2] = system: KB; experiment: Cytotoxicity against human KB cells after 72 hrs by MTT assay; assay type: functional, cell-based
How it was run: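 KB cells seeded at 3 × 10^3 cells/well in DMEM with 10% FBS, amphotericin B (0.5 µg/ml) and kanamycin sulfate (100 µg/mL), 37 °C, 5% CO2. After 24 h, samples in 10% DMSO added; incubated 72 h. MTT (0.5 mg/mL) added for 1.5 h, formazan dissolved in DMSO, absorbance at 540 nm minus 620 nm. % inhibition vs control; etoposide positive control; means with SD, triplicate.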

| SMILES | IC50 [1] | IC50 [2] | Activity [1] | Activity [2] |
| --- | --- | --- | --- | --- |
| COc1cc([C@@H]2c3cc4c(cc3[C@@H](O[C@@H]3O[C@@H]5CO[C@@H](C)O[C@H]5[C@H](O)[C@H]3O)[C@H]3COC(=O)[C@H]23)OCO4)cc(OC)c1O [ETOPOSIDE] | 8.37 µM | 1.25 µM | – | – |
| CC(C)=CCC[C@@]1(C)CCc2c([C@@H]3CC(=O)c4c(cc(O)c(CC=C(C)C)c4O)O3)ccc(O)c2O1 | – | – | inactive | inactive |
| CC(C)=CCC/C(C)=C/Cc1c([C@@H]2CC(=O)c3c(cc4c(c3O)C=CC(C)(C)O4)O2)ccc(O)c1O | – | – | inactive | inactive |
| CC(C)=C/C=C/[C@]1(C)CCc2c([C@@H]3CC(=O)c4c(cc(O)c(CC=C(C)C)c4O)O3)ccc(O)c2O1 | – | – | inactive | inactive |
| CC(C)=CCC[C@]1(C)CCc2c([C@@H]3CC(=O)c4c(cc(O)c(CC=C(C)C)c4O)O3)ccc(O)c2O1 [MACAFLAVANONE G] | 13.4 µM | 12.3 µM | – | – |
| CC(C)=C/C=C/[C@@]1(C)CCc2c([C@@H]3CC(=O)c4c(cc(O)c(CC=C(C)C)c4O)O3)ccc(O)c2O1 | – | – | inactive | inactive |
| CC(C)=CCC/C(C)=C/Cc1c([C@@H]2CC(=O)c3c(cc4c(c3O)CCC(C)(C)O4)O2)ccc(O)c1O | – | – | inactive | inactive |
| CC(C)=CCC[C@@]1(C)C=Cc2c([C@@H]3CC(=O)c4c(cc(O)c(CC=C(C)C)c4O)O3)ccc(O)c2O1 | – | – | inactive | inactive |
